assay: Toxicity liver stage against HepG2, at 10uM; type: cell-based; set-up: test concentration 10 uM, cell line HepG2-A16-CD81EGFP; settings: human, HepG2-A16-CD81EGFP cells; read-out: INHIBITION
Outline: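 Uninfected HepG2-A16-CD81EGFP cells, 3 × 10^3 per well, 1536-well, plated on prespotted compound at 10 μM final, parasite-free screening media added to match infected plates; puromycin 10 μM positive, DMSO 0.5% negative; run in parallel with 48 h PbLuc assay at 37 °C, 5% CO2; viability by CellTiter-Glo luminescence, normalized to controls.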

| Structure (SMILES) | cytotoxicity at 10 µM |
| --- | --- |
| CSc1ccccc1C(=O)C1CCCN(Cc2ccccn2)C1 (configuration not stated) | -6.12% |
| CSCCC(=O)N1CC[C@@H](N2CCN(c3ccccc3F)CC2)[C@H](O)C1 | -91.4% |
| CC(C)(C)CC(=O)N1CC[C@H]2NC(=O)N(Cc3ccccc3)C(=O)[C@H]21 | -0.171% |
| CCc1noc(-c2cccc(OCC(=O)NC(C)C)c2)n1 | -6.53% |
| CCCS(=O)(=O)N1CC(=O)N(CCCc2ccccc2)CC(O)C1 (configuration not stated) | -17% |
| COC(=O)CNC(=O)Cn1ccc2cccc(OC)c21 | -34.9% |
| Cc1ccccc1NC(=O)NCC(C)(O)c1cccs1 (configuration not stated) | 8.5% |
| O=C(c1cc(C2CC2)on1)N1CCC(Oc2ncccc2Cl)CC1 | 5.37% |
| O=C1[C@@H]2CCN(CC3CC3)C[C@@H]2OCCN1c1ccsc1 | 10.5% |
| CC1c2ncc(Cn3cncn3)n2CCN1C(=O)N(C)C (configuration not stated) | 0.267% |
| COCC(=O)N1CC[C@H]2OCC[C@@]2(c2nc(C)no2)C1 | -0.461% |
| CSc1ccc(NC(=O)Nc2ccc3c(c2)N(S(C)(=O)=O)CC3)cc1 | 48.5% |
| CN(Cc1ccccn1)C(=O)[C@]12COC[C@H]1CN(Cc1cnn(C)c1)C2 | -9.74% |
| CN1CCCc2c1nc1c(c2N)CCC1 | 10.2% |
| Cc1cnc(NC(=O)C(C)n2ccc(C(F)(F)F)n2)s1 (configuration not stated) | 1.75% |
| O=S(=O)(c1cc(F)ccc1F)n1cc(Cl)cn1 | 4.52% |
| CN(CCc1cn[nH]c1)C(=O)CCc1ccc(Cl)cc1 | 1.82% |
| COc1ccccc1C1Cn2c(C)cnc2CN1Cc1ccc(C)nc1 (configuration not stated) | -3.18% |
| CS(=O)(=O)c1snnc1C1CCN(Cc2cccnc2)CC1 | -11.2% |
| O=C(NCCCn1cccn1)C1COCC(=O)N1Cc1ccccc1 (configuration not stated) | -8.57% |
| Cc1ccccc1-n1ccnc1S(=O)(=O)Cc1nsc(N(C)C)n1 | 2.56% |

| Structure (SMILES) | cytotoxicity at 10 µM |
| --- | --- |
| COc1ccc(-n2cc(CNC(=O)c3ccc[nH]3)nn2)cc1 | -10.9% |
| Clc1cc(Cl)cc(CN2CCC(NCc3ncc[nH]3)CC2)c1 | 18.4% |
| CC(C)c1ccc(CNC(c2ccc(F)cn2)C(C)C)cc1 (configuration not stated) | -4.45% |
| Cc1nc(COC(=O)c2cccc3c2OCCO3)cs1 | 1.4% |
| COC1CCN(S(=O)(=O)N2CCCC2c2ccco2)CC1 (configuration not stated) | 11% |
| CCC(C#N)NC(=O)CCCOc1cccc(C(C)=O)c1 (configuration not stated) | -35.1% |
| CCc1csc(C2CCCN(C(=O)c3ccc(=O)n(C)n3)C2)n1 (configuration not stated) | -44.1% |
| O=C1CN(c2ccc(C(=O)N3CCc4ccccc43)cn2)CCN1 | 2.66% |
| CCCn1nnnc1COC(=O)C1COc2ccccc2O1 (configuration not stated) | 3.72% |
| O=C1N(CC2CC2)C(c2cncs2)NC12CCCC2 (configuration not stated) | -3.84% |
| CN(Cc1cccc(C(N)=O)c1)c1ncc(C(N)=O)cc1Cl | -3.73% |
| CN(Cc1ccc2c(c1)OCO2)C(=O)c1ccn(C)c(=O)c1 | 3.01% |
| OC(CN1CC(n2cccn2)C1)c1ccc2c(c1)OCCO2 (configuration not stated) | -19% |
| Clc1cnccc1N1CCC(OC2CCOCC2)CC1 | -0.439% |
| COc1ccc(CNC(=O)NCc2nc(C)c(C)s2)cn1 | 8.73% |
| CCN(Cc1ccoc1)C(=O)NC1CCN(CC2CCCC2)CC1 | -6.11% |
| CCN(Cc1ccoc1)C(=O)c1cc2c(c(S(N)(=O)=O)c1)CCC2 | -4.97% |
| Cn1cc(CCNC(=O)C2(c3cccc(Cl)c3)CC2)cn1 | 0.33% |
| CCOc1ccc(CNC(=O)N(C)Cc2ncnn2C)cc1C | -16% |
| Cc1ccc(C2CCCCCN2CCCS(C)(=O)=O)o1 (configuration not stated) | -4.3% |
| CN(Cc1cnn(C)c1)C(CO)c1cccc(Br)c1 (configuration not stated) | -2.86% |

| Structure (SMILES) | cytotoxicity at 10 µM |
| --- | --- |
| O=C(CNc1cccc(CC(F)(F)F)c1)NCc1ccco1 | -46.3% |
| O=C(NC1CCc2ccccc2C1)N1CCN(C(=O)C2CCC2)CC1 (configuration not stated) | -5.59% |
| CN(C(=O)c1cccc(C(=O)NS(C)(=O)=O)c1)c1ccccc1 | -2.35% |
| O=C(c1cnccn1)N1CCc2ncc(CN3CCOCC3)n2CC1 | -77% |
| CCOC[C@@H]1CCC[C@@]12CN(Cc1cccnc1)CCO2 | -65.7% |
| O=C(c1cccs1)N1CCC2(CC1)CN(c1cncnc1)C(=O)CO2 | -67.7% |
| Cc1cc(C(=O)N2CC[C@H]3C[C@H](c4ccncn4)O[C@@H]3C2)c(C)[nH]1 | -70.1% |
| Cc1nn(CC(=O)O)c(C)c1NS(=O)(=O)c1cc2ccccc2s1 | -7.07% |
| Cn1cc(CN2CCC(Cn3cc(-c4ccccc4)nn3)CC2)cn1 | 9.47% |
| c1ccc(-c2nc3c(c(NCc4n[nH]c5c4CCC5)n2)CCNC3)cc1 | -12.8% |
| Cc1nc(C2CCCNC2)cc(N(Cc2nccn2C)C2CC2)n1 (configuration not stated) | -3.42% |
| CN(CCc1cnn(C)c1)C(=O)C(c1ccccc1F)N(C)C (configuration not stated) | 3.11% |
| CCCc1nc(C)c(CNc2nc(C)nc3oc(C)nc23)s1 | -44.6% |
| c1ccc(Oc2nccc3occc23)c(CN2CCCCC2)c1 | -10.1% |
| CCCC(=O)N(Cc1ccncc1)C(C)CC (configuration not stated) | 9.66% |
| OCc1ccc(CN2CCC(n3cc(C4CCCCC4)nn3)CC2)o1 | 1.02% |
| Cc1nccn1CCN(C)C(=O)C1CCN(C(=O)C2CCCC2)CC1 | -4.06% |
| CC[C@@H](CO)NC(=O)c1cc(COc2ccc(OC)cc2Cl)[nH]n1 | -34.4% |
| O=C(Nc1ccc(S(=O)(=O)Nc2ccccc2)cc1)N1CCCC1 | 10.9% |
| CN(Cc1cn(C2CCNCC2)nn1)CC1CCCO1 (configuration not stated) | -4.76% |
| c1ccc2c(c1)CC(N1CCCN(Cc3cccc4nonc34)CC1)C2 | -2.37% |

| Structure (SMILES) | cytotoxicity at 10 µM |
| --- | --- |
| CC(C)Oc1ccc(CNC(=O)NCC(C)(C)C(N)=O)cc1F | -24.8% |
| CCc1ccc(CNc2cc(N3CCCC3CO)ncn2)s1 (configuration not stated) | -13% |
| Cc1ccc(C(=O)N2CCC(Oc3ccc(F)cc3F)CC2)c(=O)[nH]1 | 7.63% |
| Cc1cnn(CC2CCCN2C(=O)c2cnc3n[nH]c(C)c3c2)c1 (configuration not stated) | 8.73% |
| CC(C)c1nnc2n1CCN(C(=O)c1ccc(CN(C)C)cc1)C2 | 5.2% |
| Cc1nnc(N2CCC(CN(C)C(C)C)CC2)c(C#N)c1C | 3.63% |
| c1nc(CCC2CCCN2)cc(N2CCCOCC2)n1 (configuration not stated) | 3.91% |
| CN(Cc1cccnc1)C1CC2(CCN(c3ncc(F)cn3)CC2)C1 | 18% |
| FC1(F)CCN(Cc2ccncc2)CC12CCN(Cc1ccccn1)C2 (configuration not stated) | 10.2% |
| c1ccn(Cc2noc3c2CN(Cc2ccsc2)CC3)c1 | 9.37% |
| Cn1cnc(S(=O)(=O)N2C[C@H]3CN(Cc4cccnc4)C[C@H]3C2)c1 | 8.46% |
| Cc1cc(S(=O)(=O)NCC(C)(C)N)c(F)cc1F | 3.8% |
| c1cc(COC[C@]23COC[C@H]2CN(CC2CCC2)C3)ccn1 | -77.1% |
| Cn1cc(C2CC(=O)NC23CCN(CC2CC2)CC3)cn1 (configuration not stated) | -7.28% |
| COCCN1C(=O)CCC12CCCN(Cc1nccs1)CC2 (configuration not stated) | -85.1% |
| CN1CC(=O)N(c2ccccc2)CC12CCN(CC1CC1)C2 (configuration not stated) | 4.42% |
| c1ccc(CN2C[C@@H]3COC[C@]3(COCc3ccncc3)C2)nc1 | -76.1% |
| CO[C@@H]1CCN(S(=O)(=O)c2cn(C)cn2)[C@H]1Cc1cnn(C)c1 | 4.56% |
| O=C(Nc1ccccc1)N1C2CCC(O)(CC2)C1CN1CCOCC1 (configuration not stated) | 10% |

Reference: ChEMBL document CHEMBL4513216, “Probing the Open Global Health Chemical Diversity Library for Multistage-Active Starting Points for Next-Generation Antimalarials” (ACS Infect Dis, 2020)
